Results as given in ChEMBL document CHEMBL4190330, “Discovery of Potent and Selective A2A Antagonists with Efficacy in Animal Models of Parkinson's Disease and Depression” (ACS Med Chem Lett, 2017).

Assays:
Type in all cases: ADME, organism-based
[1] = AUC (0 to t) in Wistar rat at 3 mg/kg, iv by LC-MS/MS analysis; conditions: in vivo
[2] = Volume of distribution at steady state in Wistar rat at 3 mg/kg, iv by LC-MS/MS analysis; conditions: in vivo, read-out: Vdss
How it was run: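 Male Wistar rats, n = 4; iv dose 3 mg/kg in 10% NMP, 10% Cremophor EL, acetate buffer pH 4.2 q.s.; values are means.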

[3] = AUC (0 to t) in Wistar rat at 10 mg/kg, po administered via gavage by LC-MS/MS analysis; conditions: in vivo

COCCOc1ccc(N2CCN(CCn3c(=O)n(C)c4c3nc(N)n3nc(-c5nccs5)nc43)CC2)cc1F
AUC(0-t) [1]: 3.6 µM·h | Vd [2]: 3.6 L/kg | AUC(0-t) [3]: 2.2 µM·h
